From PubChem BioAssay AID623993 (Broad Institute, 2012)
Calls of active or inactive are those of the source.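 Rule for the calls: active = inhibitor whose fitted half-maximal dose is at most twice the top valid tested dose; inconclusive = flat curve with partial inhibition, or poor fit; inactive = signal rising, flat near zero, or weaker potency.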

Molecular target: PvdQ acyl-homoserine lactone acylase (Pseudomonas aeruginosa LESB58)
Experiment: PvdQ acylase inhibitors, dose response, biochemical, 4-MU laurate fluorescence, dry powder, set 4 (AID 623993)
Conditions: purified PvdQ, 4-MU laurate hydrolysis fluorescence
Method in brief: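 Material: purified Pseudomonas aeruginosa PvdQ acylase enzyme; Buffer or medium: 50 mM Tris pH 8.0, 50 mM NaCl, 0.2 mM TCEP, Triton X-100; Reagent: fluorogenic substrate 4-methylumbelliferone laurate, 0.8 mM final; Times: 30 min preincubation plus 60 min reaction, room temperature; Signal: fluorescence at 0 and 60 min, excitation 303–367 nm, emission 440–460 nm.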

SMILES	AC50
N#CC(c1ccc(C(F)(F)F)c(Cl)n1)c1ccccc1OC(F)(F)F (stereo not given)	15200 nM
CCCCC(c1ccc(Cl)cc1)c1nn[nH]n1 (stereo not given)	3530 nM
N#CC(c1ccc(Cl)cc1)N1CCCC1 (stereo not given)	786 nM
N#CC(c1ccc(F)cc1)c1cccc(Cl)n1 (stereo not given)	108 nM
N#CC(c1ccc(Cl)cc1)c1cccc(C(F)(F)F)n1 (stereo not given)	23.6 nM
N#CC(c1cccc(Cl)n1)c1ccc(Cl)cc1F (stereo not given)	7.66 nM
N#CC(c1ccc(Cl)cc1)c1cccc(Cl)n1 (stereo not given)	49.1 nM
CCCCC(C#N)c1ccc(F)cc1 (stereo not given)	412 nM
N#Cc1cccc(C(C#N)c2ccc(F)cc2)n1 (stereo not given)	140 nM
N#CC(c1ccc(Cl)cc1)c1ccccn1 (stereo not given)	212 nM
COCCC(C#N)c1ccc(F)cc1 (stereo not given)	530 nM

Results, then the molecule that gave them:

AC50	SMILES
412 nM	CCCCC(C#N)c1ccc(Cl)cc1 (stereo not given)
177 nM	COCCOCCC(C#N)c1ccc(F)cc1 (stereo not given)
14500 nM	CN(C)CCCC(C#N)c1ccc(Cl)cc1 (stereo not given)
< 3 nM	N#CC(c1ccc(F)cc1)c1cccc(C(F)(F)F)n1 (stereo not given)
3470 nM	COCCC(C#N)c1ccc(Cl)cc1 (stereo not given)
7070 nM	COCCOCCC(C#N)c1ccc(Cl)cc1 (stereo not given)
< 3 nM	N#CC(c1cccc(C(F)(F)F)n1)c1ccc(Cl)cc1F (stereo not given)
3510 nM	N#CC1c2ccc(Cl)cc2CCc2cccnc21 (stereo not given)
3.01 nM	N#CC(c1ccc(Cl)cc1)c1ncccc1Cl (stereo not given)
1630 nM	CCCCC(C#N)c1ccc(Cl)cn1 (stereo not given)
273 nM	CN(C)CCCC(C#N)c1ccc(F)cc1 (stereo not given)

Same assay, conditions: purified PvdQ, 4-MU laurate hydrolysis fluorescence; at 19.5 µM (top of the series)

activity change, negative = inhibition	SMILES
inactive	Clc1ccc(C(c2cccc(Cl)n2)c2nn[nH]n2)cc1 (stereo not given)
inactive	COCCNC(C#N)c1ccc(Cl)cc1 (stereo not given)
inactive	CCCCC(C#N)c1ccccn1 (stereo not given)
